MLL AF4-AF9 inh – MLL-AF4/AF9 protein interaction inhibition. P42568. AlphaScreen, biotin-AF4 peptide binding to FLAG-AF9. inhibition, % at 10 µM. 350,000 compounds, 0.47% hits;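 active = every replicate reaching a set inhibition limit, whatever the replicate mean, cut at about 25% in these data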
S100A4 inh HTS – S100A4-myosin IIA interaction inhibition; P26447; S100A4/TAMRA-MyoIIA peptide fluorescence polarization; inhibition, % at 10.7 µM; 360,000 compounds, 0.14% hits;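 active = mean inhibition of at least 70% across replicates, with every replicate also reaching that level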
Target sequence (P26447 whole entry, looked up): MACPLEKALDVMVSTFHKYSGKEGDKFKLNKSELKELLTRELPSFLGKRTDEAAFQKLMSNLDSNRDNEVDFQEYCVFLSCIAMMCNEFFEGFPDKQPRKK
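assay system = human S100A4 monomer with TAMRA-labelled myosin IIA peptide | also added = labelled myosin peptide probe, 5 nM | incubation = 5 min between mix addition and reading | control set = DMSO and TFP controls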
Ecoli rRNA inh – selective bacterial rRNA inhibition in E. coli; E. coli WT GFP vs humanized-ribosome RFP mutants, fluorescence, 24 h; stronger effect = lower value; DMSO median 0, no signal -100; GFP signal change (wild-type ribosome), % (concentration not given with the values); 350,000 compounds, 1.6% hits;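 active = significant combined selectivity score with lowered wild-type GFP, culture density cut under 30%, mutant RFP and density less affected; inactive = any of these conditions unmet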
E-sel inducer – E-selectin induction on HUVECs | P16581 | HUVEC E-selectin immunofluorescence imaging; normalized: neutral wells 0, TNF-alpha wells 100 | activation, % at 7.58 µM | 260,000 compounds, 0.37% hits;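 active = mean E-selectin-positive cell signal at least 10% of the positive control, reached in at least 60% of replicates, without over 20% cell loss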
Target sequence (P16581 whole entry, looked up): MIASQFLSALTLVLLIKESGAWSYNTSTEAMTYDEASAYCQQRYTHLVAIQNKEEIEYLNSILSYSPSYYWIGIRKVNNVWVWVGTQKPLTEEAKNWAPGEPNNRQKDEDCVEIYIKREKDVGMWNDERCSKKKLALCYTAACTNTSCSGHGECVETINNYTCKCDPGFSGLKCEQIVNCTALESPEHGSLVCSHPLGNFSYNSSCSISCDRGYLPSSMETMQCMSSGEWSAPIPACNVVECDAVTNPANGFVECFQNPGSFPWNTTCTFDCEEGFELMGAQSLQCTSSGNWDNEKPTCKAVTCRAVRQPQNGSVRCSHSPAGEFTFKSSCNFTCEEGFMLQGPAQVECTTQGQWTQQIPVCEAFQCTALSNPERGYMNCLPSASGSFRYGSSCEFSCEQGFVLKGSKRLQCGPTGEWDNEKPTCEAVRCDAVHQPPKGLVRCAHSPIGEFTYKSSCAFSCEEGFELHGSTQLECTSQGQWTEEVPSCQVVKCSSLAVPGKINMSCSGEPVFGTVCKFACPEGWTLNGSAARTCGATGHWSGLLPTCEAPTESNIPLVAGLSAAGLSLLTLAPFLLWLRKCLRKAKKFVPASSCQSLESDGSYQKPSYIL
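Test system: HUVEC | Signal: Immunofluorescence imaging | Read-out: Percent E-selectin-positive cells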
SIRT5 inh – blocks human SIRT5 desuccinylation of peptide; AID 652115; 330,000 compounds, 1.1% hits; Purified SirT5, succinyl-peptide AMC, trypsin-coupled fluorescence; Q9NXA8; inhibition, % at 15 µM; in the data active = inhibition above about 15%
ERAP1 inh – blocks human ERAP1 aminopeptidase activity. recombinant ERAP1, Leu-AMC fluorescence, 60 min. inhibition, % at 10.7 µM. 340,000 compounds, 0.15% hits;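 active = mean replicate inhibition of at least 30%, or all replicates individually reaching that 30% level; inactive = mean below 30% and not every replicate reaching it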
Each line names hits and unclear results; the compound was inactive in the other large screens; ! = not active in a repeat. In the library only some 3.4% were active in any assay of this set; here they are far more common.

CO[C@@H]1CN(C)C(=O)c2cc(NC(=O)NC(C)C)ccc2OC[C@@H](C)N(C(=O)CC2CC2)C[C@H]1C	S100A4 inh HTS inconclusive
CCn1cc(C(=O)OC)c(=O)c2cc(S(=O)(=O)N(C)C3CCCCC3)ccc21	SIRT5 inh 27.3
CCC(=O)N1CC2(CCN(Cc3nccs3)CC2)c2c(n(C)c3cc(OC)ccc23)[C@@H]1CO	none (no result: SIRT5 inh)
COc1ccccc1-c1c(C)nn2c(-c3ccccc3)cc(C)nc12	MLL AF4-AF9 inh 26.5 (no result: SIRT5 inh)
CC1CCCN(C(=O)C2CCN(S(=O)(=O)c3cccc4nonc34)CC2)C1 (centres undefined)	none
COc1cccc(CN(C)C(=S)Nc2ccc(C)c(C)c2)c1	Ecoli rRNA inh -24.9
C[C@H]1CN([C@@H](C)CO)C(=O)Cc2cc(NC(=O)Nc3ccc(F)cc3)ccc2O[C@@H]1CN(C)S(C)(=O)=O	SIRT5 inh 18
CCN(c1ccccc1)S(=O)(=O)c1ccc2c(c1)N(C(C)=O)CCO2	none (no result: E-sel inducer)
CN(C)CCn1c(COc2ccccc2)nc2ccccc21	none (no result: MLL AF4-AF9 inh, E-sel inducer)
CC(C)[C@H]1CCc2cnnn2COC[C@H](c2ccccc2)NC1=O	none (no result: MLL AF4-AF9 inh, S100A4 inh HTS, E-sel inducer, SIRT5 inh, ERAP1 inh)
O=C1OC[C@H]2CCCN2C(=O)[C@@H](CC(=O)N(CCO)Cc2ccccc2)C/C=C\C[C@H]1Cc1ccc(F)cc1	none
COc1ccc(S(=O)(=O)Nc2ccc3c(c2)C(=O)N([C@@H](C)CO)C[C@H](C)[C@@H](CN(C)S(=O)(=O)c2c(C)noc2C)OCCCC[C@H](C)O3)cc1	none (no result: E-sel inducer)
Cc1cc(=O)oc2c(CN3CCCC3)c(O)c(Cl)cc12	ERAP1 inh 114.5
Cc1ccc(S(=O)(=O)Nc2ccc3c(c2)C(=O)N([C@H](C)CO)C[C@H](C)[C@H](CN(C)S(=O)(=O)c2ccc(Cl)cc2)OCCCC[C@@H](C)O3)cc1	none (no result: MLL AF4-AF9 inh, S100A4 inh HTS, SIRT5 inh, ERAP1 inh)
C[C@@H]1CCCCO[C@@H](CN(C)Cc2ccc(C(F)(F)F)cc2)[C@@H](C)CN([C@@H](C)CO)C(=O)c2cc(NS(=O)(=O)c3ccc(Cl)cc3)ccc2O1	SIRT5 inh 16.1
COc1cc(OC)nc(Oc2ccccc2C(=O)Oc2ccc(Cl)cc2)n1	none (no result: E-sel inducer)
CCNC(=O)C[C@@H]1CC[C@H]2[C@@H](COC[C@@H](O)CN2C(=O)Nc2ccc3c(c2)OCO3)O1	none
COc1cc(/C=N/N2CCN(c3ccccc3)CC2)cc(OC)c1OC(C)=O	MLL AF4-AF9 inh 26
CCc1nc(=O)c(-c2ccccc2)c(C)n1-c1ccccc1	E-sel inducer 43
CCOC(=O)c1cnc2ccc(OC)cc2c1NCc1ccccc1	none (no result: E-sel inducer)
COc1ccc(S(=O)(=O)N(C)[C@H]2C[C@H]3c4cc(Oc5ccccc5C)ccc4CCN3C(=O)[C@H]2[C@H](C)O)cc1	SIRT5 inh 17.5 (no result: ERAP1 inh)
CCN(c1ccc(OC)cc1)S(=O)(=O)c1ccc2c(c1)NC(=O)CS2	Ecoli rRNA inh -27 (no result: E-sel inducer)
C[C@H](CO)N1C[C@H](C)[C@H](CN(C)S(=O)(=O)c2ccc(F)cc2)Oc2ccc(NC(=O)Nc3ccc(F)cc3)cc2CC1=O	none
CCC(CNc1cc(OC)cc2cccnc12)NC1CCCCC1 (centres undefined)	MLL AF4-AF9 inh 56, S100A4 inh HTS 140
C[C@@H]1CN([C@H](C)CO)C(=O)c2cc(-c3ccc(C#N)cc3)cnc2O[C@@H]1CN(C)CC1CCCC1	none
COc1ccc(/C=N/Nc2nc3ccccc3[nH]2)c(OC)c1OC	Ecoli rRNA inh -27 (no result: E-sel inducer)
COc1ccc(S(=O)(=O)N2CCN(Cc3ccccc3OC)CC2)cc1	none
Cn1nc(C(F)(F)F)c(-c2ccc(Br)cc2)c1NC(=O)c1ccco1	Ecoli rRNA inh -32
COc1ccc(CNc2ccc([N+](=O)[O-])cc2C)cc1	Ecoli rRNA inh -24 (no result: E-sel inducer)
C[C@H](NC(=O)[C@H]1[C@H](CO)[C@H]2Cn3c(ccc(C4=CCCCC4)c3=O)[C@@H]1N2)c1ccccc1	none
O=C(N/N=C/c1cccc(Oc2ccccc2)c1)c1ccncc1	Ecoli rRNA inh -21
C[C@@H]1CN([C@H](C)CO)C(=O)c2cccc(NC(=O)Nc3ccccc3)c2O[C@H]1CN(C)C	none
C[C@H]1CN([C@@H](C)CO)C(=O)Cc2cc(NS(=O)(=O)c3ccc(Cl)cc3)ccc2O[C@H]1CN(C)S(=O)(=O)c1ccc(F)cc1	none
Cc1ccc(S(=O)(=O)N(C)C[C@@H]2OCCCC[C@H](C)Oc3ccc(NS(=O)(=O)c4ccc(F)cc4)cc3C(=O)N([C@@H](C)CO)C[C@H]2C)cc1	SIRT5 inh 19
COc1cc(-c2noc(C)c2/C=C/c2ccc(C(=O)O)cc2)cc(OC)c1OC	ERAP1 inh 41.9
COC(=O)C1(Cc2cc(-c3cccc(Br)c3)no2)CCN(C(=O)OC(C)(C)C)CC1	none
O=C(c1cn(-c2ccccc2)nc1-c1ccc(Cl)cc1)N1CCOCC1	none
C/C(Cn1ncc(N2CCOCC2)c(Cl)c1=O)=N\O	none
COc1ccc(NC(=O)Nc2ccc3c(c2)C(=O)N([C@@H](C)CO)C[C@H](C)[C@@H](CN(C)Cc2ccccc2)OCCCC[C@H](C)O3)cc1	SIRT5 inh 19.9
COc1cccc(/C=N/NC(N)=S)c1OCc1cccc(Cl)c1	none (no result: E-sel inducer)
Cc1cccc(-c2ccc([C@@H]3[C@H]4CN(C(=O)c5cnccn5)CC(=O)N4[C@H]3CO)cc2)c1	none (no result: MLL AF4-AF9 inh, S100A4 inh HTS, E-sel inducer, SIRT5 inh, ERAP1 inh)
C[C@H](CO)N1C[C@H](C)[C@@H](CN(C)Cc2ccc(C(F)(F)F)cc2)Oc2ccc(NC(=O)Cc3ccccc3)cc2CC1=O	SIRT5 inh 16
Fc1ccc(-c2cn(-c3ccccc3)c3[n+]2CCS3)cc1	none (no result: MLL AF4-AF9 inh)
CO[C@@H]1CN(C)C(=O)c2ccc(NC(=O)CC(F)(F)F)cc2OC[C@H](C)N(CC2CC2)C[C@@H]1C	none (no result: MLL AF4-AF9 inh, S100A4 inh HTS, E-sel inducer, SIRT5 inh, ERAP1 inh)
COc1ccc(-n2nc(C(=O)O)cc2-c2ccccc2)cc1	SIRT5 inh 18 (no result: E-sel inducer)
COc1ccc(-n2nnnc2SCC(=O)c2ccc3c(c2)OCCO3)c(OC)c1	SIRT5 inh 27 (no result: E-sel inducer)
Cn1cnc(CCNC(=O)C[C@H]2CC[C@@H]3[C@H](COC[C@H](O)CN3C(=O)C3CCCC3)O2)c1	SIRT5 inh 35!
COc1cc(OC)cc(-c2nnc(SCc3c(F)cccc3Cl)o2)c1	Ecoli rRNA inh -28 (no result: E-sel inducer)
Cc1ccc2nc(NC(=O)CN3C(=O)C4CC=CCC4C3=O)sc2c1 (centres undefined)	Ecoli rRNA inh -25
Cc1ccccc1S(=O)(=O)N1CCCCN2[C@H](CO)[C@H](c3ccc(-c4cccc(F)c4)cc3)[C@H]2C1	none
